From PubChem
STEP block: STEP (human) phosphatase inhibition; inhibition, % at 20 µM; P54829; hit rate 0.25% among 360,000; recombinant STEP, OMFP fluorogenic substrate, fluorescence;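 active = inhibition at 20 µM, scaled per plate between control wells, above about 37%, limit read from the data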;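 also: 0% = DMSO with enzyme and substrate and 100% = substrate only without enzyme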
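Assay system: isolated STEP enzyme / Timing: 20 min at room temperature, dark / Doses: 20 µM, 1% DMSO / Technique: fluorescence intensity, excitation 480 nm, emission 540 nm / Reagent: fluorogenic phosphatase substrate OMFP at 25 µM final / Measure: percent inhibition scaled to no-enzyme and uninhibited-enzyme controls, plate-pattern corrected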
SUMO1 PPI mod: alters human SUMO1 binding to SIM partners | P63165 | SUMO1 binding to a labelled peptide, TR-FRET, 1 h | inhibition, % at 20 µM | hit rate 0.33% among 360,000; in the data active = inhibition above about 37%
DNMT1 block: blocks human DNA methyltransferase DNMT1 | P26358 | DNMT1 molecular beacon, Hinp1I cleavage, fluorescence | inhibition (reported as % activation of signal), % at 10 µM | hit rate 0.83% among 360,000; in the data active = inhibition above about 50%
Target sequence (P26358 504-1616 limits assumed): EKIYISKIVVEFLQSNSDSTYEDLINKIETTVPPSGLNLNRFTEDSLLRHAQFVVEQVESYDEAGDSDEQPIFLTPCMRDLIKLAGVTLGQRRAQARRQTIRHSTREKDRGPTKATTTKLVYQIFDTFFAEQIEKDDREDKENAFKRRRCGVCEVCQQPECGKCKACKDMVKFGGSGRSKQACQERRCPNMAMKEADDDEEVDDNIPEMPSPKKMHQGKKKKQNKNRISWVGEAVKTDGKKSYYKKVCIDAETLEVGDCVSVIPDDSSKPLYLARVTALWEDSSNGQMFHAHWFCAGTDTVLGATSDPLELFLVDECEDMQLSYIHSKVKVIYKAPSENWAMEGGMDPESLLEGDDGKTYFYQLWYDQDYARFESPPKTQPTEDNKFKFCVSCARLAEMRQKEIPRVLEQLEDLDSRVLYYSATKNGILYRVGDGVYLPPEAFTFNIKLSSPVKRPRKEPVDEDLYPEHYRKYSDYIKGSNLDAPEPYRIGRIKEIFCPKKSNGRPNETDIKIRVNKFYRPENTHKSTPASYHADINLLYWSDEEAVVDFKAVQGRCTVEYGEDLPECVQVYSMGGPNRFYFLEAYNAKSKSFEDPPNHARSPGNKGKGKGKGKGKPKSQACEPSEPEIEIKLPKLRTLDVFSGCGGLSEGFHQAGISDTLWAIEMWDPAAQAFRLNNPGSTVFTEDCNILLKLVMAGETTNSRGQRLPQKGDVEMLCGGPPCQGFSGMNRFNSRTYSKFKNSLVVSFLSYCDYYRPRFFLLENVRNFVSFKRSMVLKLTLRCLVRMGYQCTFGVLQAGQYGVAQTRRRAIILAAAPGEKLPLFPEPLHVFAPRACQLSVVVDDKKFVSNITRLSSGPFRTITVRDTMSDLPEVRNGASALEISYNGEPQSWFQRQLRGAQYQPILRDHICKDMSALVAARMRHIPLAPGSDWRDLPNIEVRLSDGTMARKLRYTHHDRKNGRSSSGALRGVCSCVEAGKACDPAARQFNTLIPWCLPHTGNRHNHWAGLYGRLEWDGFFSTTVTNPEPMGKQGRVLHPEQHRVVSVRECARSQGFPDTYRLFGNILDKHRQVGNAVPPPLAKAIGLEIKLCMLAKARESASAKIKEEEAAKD
Scp-1 inhibitor: blocks human Scp-1 phosphatase activity; Q9GZU7; hit rate 0.88% among 340,000; inhibition, % at 20 µM; Recombinant Scp1, phosphopeptide, malachite green phosphate absorbance; AID 493091;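 active = inhibition above about 50% at 20 µM, limit read from the data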;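 also: plate controls were DMSO wells with enzyme for no effect and wells lacking enzyme for full effect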
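Test system – truncated SCP-1 phosphatase (76-261aa) · Reagent – Phosphorylated 17-residue peptide substrate · Incubation – 45 min room-temperature reaction, 5 min colour, 30 min stabiliser · Detection – colorimetric phosphate reagent with accelerator and stabiliser, absorbance at 630 nm · Measure – % inhibition at 20 µM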
LMPTP inh: blocks human LMPTP phosphatase | P24666 | recombinant LMPTP-A, OMFP fluorogenic substrate, fluorescence intensity | inhibition, % at 20 µM | hit rate 0.22% among 360,000;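 active = compounds that cut the enzyme signal by at least half of the control window in the single-dose screen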;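 also: plate controls were DMSO wells with enzyme plus substrate for no effect and substrate without enzyme for full effect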
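test system = LMPTP-A | amount = 0.625 nM LMPTP-A final | reagent = fluorogenic phosphatase substrate OMFP at 400 µM final | incubation = 50 min at room temperature | benchmarks = no-enzyme low control, uninhibited high control | medium = Bis-Tris pH 6.0, DTT, detergent | signal = fluorescence intensity of OMFP turnover product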
Active calls of the source: *; ! = not confirmed by another sample. A selection: hits, their analogues and other compounds. The true share with any hit is near 1.7%.

What do the screens show for `CN(CC(=O)Nc1ccc(F)cc1)C(=O)C1CCCC1`?
STEP block: 3.0; SUMO1 PPI mod: 8.3; DNMT1 block: 1.5; Scp-1 inhibitor: -9.8; LMPTP inh: -0.9

How did Cc1ccccc1Nc1cc(C)c2c(O)cccc2n1 do in these assays?
STEP block: -1.1; SUMO1 PPI mod: -0.4; DNMT1 block: -0.2; Scp-1 inhibitor: -16.1; LMPTP inh: 66.7*

What do the screens show for `O=S(=O)(O)c1cc(O)c2ccc(Nc3ccccc3)cc2c1`?
STEP block: 98.7*; SUMO1 PPI mod: 82.6*; DNMT1 block: 100.0*; Scp-1 inhibitor: 99.5*; LMPTP inh: 92.5*

What do the screens show for `Cc1ccc(NS(=O)(=O)c2ccc3c(c2)OCCCO3)cc1S(=O)(=O)N1CCOCC1`?
STEP block: 0.6; SUMO1 PPI mod: 1.4; DNMT1 block: -1.1; Scp-1 inhibitor: -5.7; LMPTP inh: 1.0

What do the screens show for `Cn1cc(C(=O)Nc2ccc(C#N)cc2)c2ccccc2c1=O`?
STEP block: -0.4; SUMO1 PPI mod: -9.8; DNMT1 block: -2.5; Scp-1 inhibitor: -9.1; LMPTP inh: -0.6

Results for COc1ccc(C2Nc3cc(OC)ccc3-n3cccc32)cc1 (stereo not drawn) ?
STEP block: 1.8; SUMO1 PPI mod: -19.5; DNMT1 block: -7.5; Scp-1 inhibitor: -0.7; LMPTP inh: 4.6

How did COc1ccccc1C(=O)NC(=Nc1nc2ccccc2o1)NC(=O)c1ccccc1OC do in these assays?
STEP block: -2.7; SUMO1 PPI mod: 67.0*!; DNMT1 block: 0.2; Scp-1 inhibitor: -6.7; LMPTP inh: 1.4

How did OC(COCCOc1ccc(Br)cc1)CN1CCCCC1 (stereo not drawn) do in these assays?
STEP block: -4.7; SUMO1 PPI mod: 0.6; DNMT1 block: -0.8; Scp-1 inhibitor: -8.0; LMPTP inh: -0.7

What do the screens show for `O=C(Nc1nc2c(Br)cc(Br)cc2c(=O)s1)c1ccco1`?
STEP block: 33.9; SUMO1 PPI mod: 4.5; DNMT1 block: 5.4; Scp-1 inhibitor: 93.4*; LMPTP inh: 15.9

Results for Cc1ccc(/C=N/NC(=O)c2cc3c(s2)CCCC3)o1 ?
STEP block: -1.3; SUMO1 PPI mod: -3.1; DNMT1 block: 3.0; Scp-1 inhibitor: 0.5; LMPTP inh: 0.3

What do the screens show for `O=C(/C=C/c1cccs1)NNC(=O)c1ccccc1`?
STEP block: -2.3; SUMO1 PPI mod: -19.3; DNMT1 block: 3.9; Scp-1 inhibitor: -5.0; LMPTP inh: 0.2

Results for O=c1ccc2c(-c3ccccc3)c3ccc(O)cc3oc-2c1 ?
STEP block: inactive; SUMO1 PPI mod: inactive; DNMT1 block: active; Scp-1 inhibitor: 18.4; LMPTP inh: -148.2

How did Cn1nnnc1SCC1=C(C(=O)O)N2C(=O)[C@@H](NC(=O)[C@H](O)c3ccccc3)[C@H]2SC1 do in these assays?
STEP block: 27.7; SUMO1 PPI mod: 35.4; DNMT1 block: 88.1*; Scp-1 inhibitor: 90.3*; LMPTP inh: 1.2

Results for COc1cccc(C(NC(C)=O)c2nc(-c3ccc(F)c(Cl)c3)cs2)c1 (stereo not drawn) ?
STEP block: 1.6; SUMO1 PPI mod: -1.6; DNMT1 block: 1.0; LMPTP inh: 3.0

What do the screens show for `CCC1CCc2c(sc(N)c2C(N)=O)C1` (stereo not drawn)?
STEP block: 0.5; SUMO1 PPI mod: 46.9*; DNMT1 block: -6.9; Scp-1 inhibitor: -7.7; LMPTP inh: 0.5

How did CCOC(=O)c1c(C)nc2sc3c(=O)n(-c4ccc(C)cc4)cnc3c2c1-c1ccc(OC)cc1 do in these assays?
STEP block: -3.7; SUMO1 PPI mod: 40.4*; DNMT1 block: 9.2; Scp-1 inhibitor: -4.9; LMPTP inh: -0.9

How did COc1ccc(S(=O)(=O)NCc2cccs2)cc1 do in these assays?
STEP block: 55.1*; SUMO1 PPI mod: -2.7; DNMT1 block: 16.0; Scp-1 inhibitor: 58.9*; LMPTP inh: 10.7

How did Clc1ccccn1 do in these assays?
STEP block: -0.4; SUMO1 PPI mod: 4.1; DNMT1 block: -3.7; Scp-1 inhibitor: 2.7; LMPTP inh: 1.6

Results for COc1cccc2cc(C(=O)NCc3ccco3)c(=O)oc12 ?
STEP block: -1.4; SUMO1 PPI mod: -16.5; DNMT1 block: -0.8; Scp-1 inhibitor: -2.7; LMPTP inh: -1.6

What do the screens show for `O=C(O)CN1C(=O)/C(=C/c2ccccc2Br)Oc2ccccc21`?
STEP block: -0.4; SUMO1 PPI mod: -9.8; DNMT1 block: 0.7; Scp-1 inhibitor: 2.2; LMPTP inh: -0.6

What do the screens show for `C/C(=N\S(=O)(=O)c1ccc(C)cc1)N(C)C`?
STEP block: -2.0; SUMO1 PPI mod: 45.0*; DNMT1 block: 8.9; Scp-1 inhibitor: -4.0; LMPTP inh: 0.0

Results for COc1ccc(NC(=O)N(C)C[C@H]2Oc3ccc(NS(=O)(=O)c4cn(C)cn4)cc3C(=O)N([C@H](C)CO)C[C@@H]2C)cc1 ?
STEP block: -1.1; SUMO1 PPI mod: 1.0; DNMT1 block: 4.7; Scp-1 inhibitor: 4.1; LMPTP inh: -1.7

How did Cc1ccc(-c2noc(CC(=O)c3ccc([N+](=O)[O-])cc3)n2)cc1 do in these assays?
STEP block: 0.8; SUMO1 PPI mod: -9.2; DNMT1 block: -23.6; Scp-1 inhibitor: 7.1; LMPTP inh: 0.7

How did O=C(CSc1ccc([N+](=O)[O-])cc1)Nc1nnc(C2CC2)s1 do in these assays?
STEP block: 1.9; SUMO1 PPI mod: -1.7; DNMT1 block: 0.5; Scp-1 inhibitor: -15.3; LMPTP inh: 0.7

How did CC(=O)c1sc(NC(=O)c2oc3ccc(F)cc3c2C)nc1C do in these assays?
STEP block: 2.7; SUMO1 PPI mod: -49.8; DNMT1 block: -18.6; Scp-1 inhibitor: -8.1; LMPTP inh: 3.9

What do the screens show for `COc1ccc(C(=O)Nc2ccc3ccccc3c2)cc1OC`?
STEP block: 2.0; SUMO1 PPI mod: -3.1; DNMT1 block: -1.8; Scp-1 inhibitor: -2.0; LMPTP inh: 3.3

How did COc1ccc(-c2cc3ccccc3oc2=O)cc1NC(=O)c1ccc([N+](=O)[O-])o1 do in these assays?
STEP block: 5.7; SUMO1 PPI mod: -7.1; DNMT1 block: 6.5; Scp-1 inhibitor: 2.2; LMPTP inh: 10.6

What do the screens show for `NS(=O)(=O)c1ccc(N/N=C/c2ccc(O)c(O)c2O)c([N+](=O)[O-])c1`?
STEP block: 5.1; SUMO1 PPI mod: 14.3; DNMT1 block: -5.0; Scp-1 inhibitor: 48.0; LMPTP inh: 65.2*

What do the screens show for `CCC(C)C(=O)OCC1(c2ccc(C)cc2OC(=O)C(C)C)CO1` (stereo not drawn)?
STEP block: 0.3; SUMO1 PPI mod: 2.5; DNMT1 block: 12.3; Scp-1 inhibitor: 52.8*; LMPTP inh: -1.0

Results for O=C(N/N=C/c1ccncc1)c1cc2c(ccc3ccccc32)o1 ?
STEP block: 2.9; SUMO1 PPI mod: 52.5*; DNMT1 block: -0.9; Scp-1 inhibitor: 8.6; LMPTP inh: 5.9
